The target in assay [1] is Beta-2 adrenergic receptor (Homo sapiens, UniProt P07550). As to the kind of experiment: Agonist activity at human beta2 adrenergic receptor expressed in HEK293 cells assessed as cAMP accumulation using [125I]cAMP by scintillation counting. The format is functional, cell-based.
In assay [2] the target is Muscarinic acetylcholine receptor M3 (Homo sapiens, UniProt P20309). As to the kind of experiment: Displacement of [3H]NMS from human muscarinic M3 receptor expressing CHO-K1 cells incubated for 60 mins or 6 hrs by liquid scintillation counting. It is filed as cell-based. For orientation: Loss of bound radioactivity is the signal in a displacement assay; it reports binding, not function.
Muscarinic acetylcholine receptor M3, sequence (P20309 whole entry): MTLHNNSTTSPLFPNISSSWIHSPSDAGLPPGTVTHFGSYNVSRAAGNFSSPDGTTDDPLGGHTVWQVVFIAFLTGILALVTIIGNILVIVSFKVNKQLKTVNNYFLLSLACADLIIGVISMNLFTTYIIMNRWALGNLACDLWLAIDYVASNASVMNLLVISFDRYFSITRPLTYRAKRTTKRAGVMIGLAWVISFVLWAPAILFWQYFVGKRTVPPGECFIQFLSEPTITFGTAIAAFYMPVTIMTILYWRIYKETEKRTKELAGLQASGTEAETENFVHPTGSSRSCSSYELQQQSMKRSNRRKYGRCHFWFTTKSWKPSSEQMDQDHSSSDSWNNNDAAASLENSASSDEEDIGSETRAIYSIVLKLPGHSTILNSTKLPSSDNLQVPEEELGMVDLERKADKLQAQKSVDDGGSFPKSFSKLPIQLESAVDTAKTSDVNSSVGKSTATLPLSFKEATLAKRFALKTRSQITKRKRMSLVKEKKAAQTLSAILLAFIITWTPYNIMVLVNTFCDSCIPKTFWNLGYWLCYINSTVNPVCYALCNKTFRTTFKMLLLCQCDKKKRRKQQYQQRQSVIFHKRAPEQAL

The subject of assay [3] is Cavia porcellus. As to the kind of experiment: Bronchoprotection in male Duncan Hartley guinea pig bronchoconstriction einthoven model assessed as inhibition of methacholine-induced bronchoconstriction at 100 microg/ml, inhalation after 24 hrs by in vivo muscarinic acetylcholine receptor antagonist activity assay. It is filed as functional. On the set-up: scale not given: the % may be the effect or the level left. The gist of the method:
(§1)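 Einthoven bronchoprotection in guinea pigs, read as % bronchoprotection 24 h after inhaled dosing. The TFA salt was used in the initial experiments. For one compound, the edisylate salt was compared with the TFA form. Group sizes were n = 3–8.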

Assay [4] concerns Cavia porcellus. As to the kind of experiment: Bronchoprotection in male Duncan Hartley guinea pig bronchoconstriction einthoven model assessed as inhibition of methacholine-induced bronchoconstriction at 100 microg/ml, inhalation after 24 hrs by in vivo beta2 adrenergic receptor agonist activity assay. It is filed as functional. Also on record: scale not given: the % may be the effect or the level left. The gist of the method: as §1

Assay [5] concerns Cavia porcellus. Nature of the assay: Bronchoprotection in male Duncan Hartley guinea pig bronchoconstriction einthoven model assessed as inhibition of methacholine-induced bronchoconstriction at 10 microg/ml, inhalation after 1.5 hrs by in vivo beta2 adrenergic receptor agonist activity assay. It is filed as functional, organism-based. An outline of the steps: (§2)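 Guinea pig Einthoven bronchoprotection model after test compound dosing (TFA salt in initial experiments). % bronchoprotection was scored separately as MA, BA and combined MABA activity, at 1.5 h or 24 h postdose; n = 3–8 animals per group.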

Assay [6] deals with Cavia porcellus. As to the kind of experiment: Bronchoprotection in male Duncan Hartley guinea pig bronchoconstriction einthoven model assessed as inhibition of methacholine-induced bronchoconstriction at 10 microg/ml, inhalation after 24 hrs by in vivo muscarinic acetylcholine receptor antagonist activity assay. Also on record: scale not given: the % may be the effect or the level left. It is filed as functional. An outline of the steps:
as §2

The subject of assay [7] is Cavia porcellus. As to the kind of experiment: Bronchoprotection in male Duncan Hartley guinea pig bronchoconstriction einthoven model assessed as inhibition of methacholine-induced bronchoconstriction at 10 microg/ml, inhalation after 24 hrs by in vivo beta2 adrenergic receptor agonist activity assay. The format is functional, organism-based. An outline of the steps: as §2

For assay [8], the system named is Cavia porcellus. As to the kind of experiment: Bronchoprotection in male Duncan Hartley guinea pig bronchoconstriction einthoven model assessed as inhibition of methacholine-induced bronchoconstriction at 10 microg/ml, inhalation after 1.5 hrs by in vivo muscarinic acetylcholine receptor antagonist activity assay. It is filed as functional. On the set-up: scale not given: the % may be the effect or the level left. The gist of the method: as §2

For assay [9], the system named is Cavia porcellus. Nature of the assay: Bronchoprotection in male Duncan Hartley guinea pig bronchoconstriction einthoven model assessed as inhibition of methacholine-induced bronchoconstriction at 10 microg/ml, inhalation after 24 hrs by in vivo muscarinic antagonist and beta2 agonist activity assay. The format is functional, organism-based. An outline of the steps:
as §2

In assay [10] the test system is Cavia porcellus. As to the kind of experiment: Bronchoprotection in male Duncan Hartley guinea pig bronchoconstriction einthoven model assessed as inhibition of methacholine-induced bronchoconstriction at 10 microg/ml, inhalation after 1.5 hrs by in vivo muscarinic antagonist and beta2 agonist activity assay. It is filed as functional, organism-based. An outline of the steps:
as §2

For assay [11], the species on record is Cavia porcellus. As to the kind of experiment: Antisialagogue activity in guinea pig assessed as inhibition of pilocarpine-induced sialagogue response at 10 ug/ml, inhalation after 1.5 hrs. It is filed as functional.
The subject of assay [12] is Cavia porcellus. Nature of the assay: Bronchoprotection in male Duncan Hartley guinea pig bronchoconstriction einthoven model assessed as inhibition of methacholine-induced bronchoconstriction at 100 microg/ml, inhalation after 1.5 hrs by in vivo beta2 adrenergic receptor agonist activity assay. It is filed as functional. Also on record: scale not given: the % may be the effect or the level left.

For assay [13], the system named is Cavia porcellus. As to the kind of experiment: Bronchoprotection in male Duncan Hartley guinea pig bronchoconstriction einthoven model assessed as inhibition of methacholine-induced bronchoconstriction at 100 microg/ml, inhalation after 1.5 hrs by in vivo muscarinic antagonist and beta2 agonist activity assay. It is filed as functional.
Assay [14] relates to Cavia porcellus. Nature of the assay: Bronchoprotection in male Duncan Hartley guinea pig bronchoconstriction einthoven model assessed as inhibition of methacholine-induced bronchoconstriction at 100 microg/ml, inhalation after 1.5 hrs by in vivo muscarinic acetylcholine receptor antagonist activity assay. It is filed as functional.
Assay [15] concerns Cavia porcellus. Nature of the assay: Bronchoprotection in male Duncan Hartley guinea pig bronchoconstriction einthoven model assessed as inhibition of methacholine-induced bronchoconstriction at 100 microg/ml, inhalation after 24 hrs by in vivo muscarinic antagonist and beta2 agonist activity assay. It is filed as functional. An outline of the steps: as §1
For assay [16], the species on record is Cavia porcellus. As to the kind of experiment: Antisialagogue activity in guinea pig assessed as inhibition of pilocarpine-induced sialagogue response at 100 ug/ml, inhalation after 1.5 hrs. It is filed as functional. An outline of the steps: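 Guinea pigs were pretreated with test compound by inhalation. At 1.5 h post-dose they were challenged with pilocarpine. The sialagogue (salivation) response was recorded as % inhibition.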

The structures appear in SMILES notation. pEC50, pKi: −log10 of the molar value. The source made the active and inactive calls. The rule behind the calls is not given here.

Beta-2 adrenergic receptor, sequence (P07550 whole entry): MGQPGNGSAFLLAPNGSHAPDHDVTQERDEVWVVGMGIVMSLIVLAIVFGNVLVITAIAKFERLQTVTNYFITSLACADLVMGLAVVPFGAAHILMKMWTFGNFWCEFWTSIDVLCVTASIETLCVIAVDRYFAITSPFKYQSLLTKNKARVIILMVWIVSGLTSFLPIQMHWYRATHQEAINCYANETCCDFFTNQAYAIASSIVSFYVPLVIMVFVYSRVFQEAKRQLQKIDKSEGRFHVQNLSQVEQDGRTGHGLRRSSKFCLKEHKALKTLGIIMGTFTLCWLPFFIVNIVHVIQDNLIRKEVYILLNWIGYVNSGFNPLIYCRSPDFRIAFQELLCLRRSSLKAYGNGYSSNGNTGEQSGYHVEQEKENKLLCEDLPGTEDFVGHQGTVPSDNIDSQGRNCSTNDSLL

As usually defined, the pEC50 is −log10 of the EC50, conventionally taken in molar units. As usually defined, the pKi is −log10 of the Ki, conventionally taken in molar units. `O=C(Nc1ccccc1-c1ccccc1)OC1CCN(CCNC(=O)c2ccc(CNC[C@H](O)c3ccc(O)c4[nH]c(=O)ccc34)cc2)CC1`: the pEC50 in assay [1] was 9.30. The negative-log Ki (pKi) in assay [2] is 9.20. Also, the results for the Activity with Cavia porcellus [3] and in the assay with Cavia porcellus [4] were 74% and 20%, respectively.
In the case of `C[N+]1(C)[C@@H]2C[C@@H](OC(=O)C(O)(c3cccs3)c3cccs3)C[C@H]1[C@@H]1O[C@@H]12` [TIOTROPIUM], the result with Cavia porcellus [5], in the assay on Cavia porcellus [7], in the assay on Cavia porcellus [9] and in the assay on Cavia porcellus [10] was inactive. Moreover, the Activity in the assay on Cavia porcellus [6] stood at 75%; in the assay with Cavia porcellus [8], 90%. Also, the “inhibition (INH)” value in the assay listed under Cavia porcellus [11] worked out at 99%.
Consider `Cc1cc(CNC[C@H](O)c2ccc(O)c3[nH]c(=O)ccc23)ccc1N(C)C(=O)CCN1CCC(OC(=O)Nc2ccccc2-c2ccccc2)CC1`, for which the pEC50 in assay [1] is 8.40. The pKi in assay [2] is 9.70.
As for `COc1cc(N(C)C(=O)CCN2CCC(OC(=O)Nc3ccccc3-c3ccccc3)CC2)ccc1CNC[C@H](O)c1ccc(O)c2[nH]c(=O)ccc12`, in assay [1], the pEC50 was 7.30. The same compound had a pKi in [2] of 9.20.
On the same counts, the results for `COc1cc(N(C)C(=O)CCN2CCC(OC(=O)Nc3ccccc3-c3ccccc3)CC2)c(Cl)cc1CNC[C@H](O)c1ccc(O)c2[nH]c(=O)ccc12` are 9.10 and 9.50.
Regarding `NC(=O)C(c1ccccc1)(c1ccccc1)[C@@H]1CCN(CCc2ccc3c(c2)CCO3)C1` [DARIFENACIN], the Activity in the assay on Cavia porcellus [12] came to 74%; in the assay on Cavia porcellus [3], 72%; with Cavia porcellus [4], 43%. For the same compound, the result with Cavia porcellus [13], in the assay on Cavia porcellus [14] and with Cavia porcellus [15] was inactive.
In the case of `COc1ccc(CCNC[C@H](O)c2ccc(O)c3[nH]c(=O)ccc23)cc1NC(=O)CCN1CCC(OC(=O)Nc2ccccc2-c2ccccc2)CC1`, the pEC50 in assay [1] was 8.90. The compound also showed a pKi in [2] of 8.10.
On the same counts, the results for `COc1c(CNC[C@H](O)c2ccc(O)c3[nH]c(=O)ccc23)ccc(NC(=O)CCN2CCC(OC(=O)Nc3ccccc3-c3ccccc3)CC2)c1Cl` are 9.40 and 9.20.
On the same counts, the results for `COc1cc(NC(=O)CCN2CCC(OC(=O)Nc3ccccc3-c3ccccc3)CC2)c(C)cc1CNC[C@H](O)c1ccc(O)c2[nH]c(=O)ccc12` are 9.50 and 9.50.
On to `O=C(CCN1CCC(OC(=O)Nc2ccccc2-c2ccccc2)CC1)Nc1ccc(CNC[C@H](O)c2ccc(O)c3[nH]c(=O)ccc23)cc1Cl`, for which the pEC50 in assay [1] is 9.60. In assay [2], this compound showed a pKi of 9.70. Besides, the Activity in the assay with Cavia porcellus [4] was 25%.
On to `O=C(CCN1CCC(OC(=O)Nc2ccccc2-c2ccccc2)CC1)Nc1ccc(CNC[C@H](O)c2ccc(O)c3[nH]c(=O)ccc23)cc1`, for which the results for the Activity in the assay on Cavia porcellus [12], in the assay on Cavia porcellus [3] and with Cavia porcellus [4] were 47%, 98% and -2%, respectively. For the same compound, the pEC50 in assay [1] is 9.60. Also, the “inhibition (INH)” value in the assay listed under Cavia porcellus [16] was 82%. The compound further had a pKi in assay [2] of 10.10.
With `O=C(Nc1ccccc1-c1ccccc1)OC1CCN(CCCCCCCCCNC[C@H](O)c2ccc(O)c3[nH]c(=O)ccc23)CC1`, the Activity in the assay with Cavia porcellus [12] came out at 63%; in the assay with Cavia porcellus [14], 94%; in the assay on Cavia porcellus [3] it was 72%; in the assay on Cavia porcellus [4] it was 10%.
As for `COc1cc(NC(=O)CCN2CCC(OC(=O)Nc3ccccc3-c3ccccc3)CC2)ccc1CNC[C@H](O)c1ccc(O)c2[nH]c(=O)ccc12`, the Activity is on record as 70% in the assay on Cavia porcellus [12], 94% in the assay on Cavia porcellus [14], 81% with Cavia porcellus [3] and 72% in the assay with Cavia porcellus [4]. The pEC50 in assay [1] was 9.60. Further, the “inhibition (INH)” value in the assay listed under Cavia porcellus [16] is on record as -3%. Also, the pKi in assay [2] was 9.80.
With `COc1cc(CNC[C@H](O)c2ccc(O)c3[nH]c(=O)ccc23)ccc1NC(=O)CCN1CCC(OC(=O)Nc2ccccc2-c2ccccc2)CC1`, the pEC50 in assay [1] is 9.30. In addition, the pKi in [2] is 8.80. Further, the values for the Activity in the assay on Cavia porcellus [3] and in the assay on Cavia porcellus [4] were 22% and 33%, respectively.
With `Cc1cc(C(=O)NCCN2CCC(OC(=O)Nc3ccccc3-c3ccccc3)CC2)c(C)cc1CNC[C@H](O)c1ccc(O)c2[nH]c(=O)ccc12`, in assay [1], the pEC50 was 9.80. In [2], the pKi was 8.50.
On to `Cc1cc(CNC[C@H](O)c2ccc(O)c3[nH]c(=O)ccc23)ccc1NC(=O)CCN1CCC(OC(=O)Nc2ccccc2-c2ccccc2)CC1`, for which the pEC50 in assay [1] was 9.70. The pKi in [2] is 10.30. Besides, the values for the Activity in the assay on Cavia porcellus [3], in the assay with Cavia porcellus [15] and in the assay on Cavia porcellus [4] were 92%, 96% and 20%, respectively.
As to `COc1cc(C(=O)NCCN2CCC(OC(=O)Nc3ccccc3-c3ccccc3)CC2)ccc1CNC[C@H](O)c1ccc(O)c2[nH]c(=O)ccc12`, the pEC50 in [1] was 8.80. The compound further showed a pKi in assay [2] of 8.20.
Turning to `O=C(CCN1CCC(OC(=O)Nc2ccccc2-c2ccccc2)CC1)Nc1cccc(CCNC[C@H](O)c2ccc(O)c3[nH]c(=O)ccc23)c1`, the Activity is 80% in the assay with Cavia porcellus [12]; 93% with Cavia porcellus [13]; 77% in the assay on Cavia porcellus [14]; 51% with Cavia porcellus [3]; 72% in the assay on Cavia porcellus [15]; 46% in the assay on Cavia porcellus [4]. For the same compound, the pEC50 in [1] was 10.00. Besides, the “inhibition (INH)” value in the assay filed under Cavia porcellus [16] was 23%. In [2], this compound had a pKi of 9.00.
As to `COc1c(CNC[C@H](O)c2ccc(O)c3[nH]c(=O)ccc23)ccc(NC(=O)CCN2CCC(OC(=O)Nc3ccccc3-c3ccccc3)CC2)c1C`, the pEC50 in [1] is 9.60. In assay [2], this compound showed a pKi of 9.30.
On the same counts, the results for `COc1ccc(NC(=O)CCN2CCC(OC(=O)Nc3ccccc3-c3ccccc3)CC2)cc1CCNC[C@H](O)c1ccc(O)c2[nH]c(=O)ccc12` are 9.10 and 8.70.
As to `O=C(CCN1CCC(OC(=O)Nc2ccccc2-c2ccccc2)CC1)NCCCCCNC[C@H](O)c1ccc(O)c2[nH]c(=O)ccc12`, the pEC50 in [1] was 9.90. The compound also gave a pKi in assay [2] of 10.00.
For `O=C(CCN1CCC(OC(=O)Nc2ccccc2-c2ccccc2)CC1)N[C@H]1CC[C@H](CNC[C@H](O)c2ccc(O)c3[nH]c(=O)ccc23)CC1`, the pEC50 in assay [1] was 9.80. For the same compound, the pKi in [2] is 9.50.
On the same counts, the results for `O=C(CCN1CCC(OC(=O)Nc2ccccc2-c2ccccc2)CC1)Nc1ccc(CNC[C@H](O)c2ccc(O)c3[nH]c(=O)ccc23)c(Cl)c1` are 9.30 and 9.70.
On the same counts, the results for `CN(CCN1CCC(OC(=O)Nc2ccccc2-c2ccccc2)CC1)C(=O)c1ccc(CNC[C@H](O)c2ccc(O)c3[nH]c(=O)ccc23)cc1` are 9.60 and 9.10.
With `Cc1cc(NC(=O)CCN2CCC(OC(=O)Nc3ccccc3-c3ccccc3)CC2)ccc1CNC[C@H](O)c1ccc(O)c2[nH]c(=O)ccc12`, the pEC50 in [1] was 9.70. Further, the pKi in assay [2] is 8.90.

These data come from ChEMBL document CHEMBL3425497, “Discovery of (R)-1-(3-((2-chloro-4-(((2-hydroxy-2-(8-hydroxy-2-oxo-1,2-dihydroquinolin-5-yl)ethyl)amino)methyl)-5-methoxyphenyl)amino)-3-oxopropyl)piperidin-4-yl [1,1'-biphenyl]-2-ylcarbamate (TD-5959, GSK961081, batefenterol): first-in-class dual pharmacology multivalent muscarinic antagonist and …” (J Med Chem, 2015).
